Blank lines part the entries; values can stand above or below the compound they belong to. Activity calls are given as the source filed them. The calls are words filed in the database; no cut-off is given here.
Columns and labels:
[1] = Inhibition of histidine-tagged Escherichia coli ATCase catalytic domain assessed as N-carbamoyl-L-aspartate formation by colorimetric assay
Method in brief: (§1)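 E. coli His-tagged C3 (catalytic subunit) ATCase, purified from pEK17/EK1104, at 75 ng/mL. Assay at room temperature in 0.1 M Tris-acetate pH 8.3 with 10 mM L-aspartate. […] N-carbamoyl-L-aspartate formation was read colorimetrically. Ki and inhibition mode were taken from the kinetics.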

[2] = test system: Escherichia coli; experiment: Ratio of compound Ki to N-phosphonacetyl-L-aspartate Ki for histidine-tagged Escherichia coli ATCase catalytic domain
[3] = test system: Escherichia coli; experiment: Inhibition of histidine-tagged Escherichia coli ATCase catalytic domain assessed as N-carbamoyl-L-aspartate formation at 0.5 to 6 uM by colorimetric assay
Method in brief: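 E. coli His-tagged C3 ATCase catalytic subunit (75 ng/mL), purified from strain/plasmid pEK17/EK1104, run at room temperature in 0.1 M Tris-acetate pH 8.3 with 10 mM L-aspartate. N-carbamoyl-L-aspartate formation read colorimetrically. […] Ki and inhibition mode derived from these kinetics.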

[4] = Uncompetitive inhibition of histidine-tagged Escherichia coli ATCase catalytic domain assessed as N-carbamoyl-L-aspartate formation by colorimetric assay; method in brief: as §1
[5] = test system: Escherichia coli; experiment: Ratio of compound Ki to (2S)-2-(2-(hydroxy(hydroxymethyl)phosphoryl)acetamido)succinic acid Ki for histidine-tagged Escherichia coli ATCase catalytic domain

SMILES: O=C(O)C[C@H](NC(=O)COP(=O)(O)O)C(=O)O
- Ki ([1]; read-out: Ki): 210 nM
- Ratio Ki [2]: 13

- inhibition [3]: inactive
SMILES: O=C(O)C[C@H](NC(=O)CC(C(=O)O)C(=O)O)C(=O)O

SMILES: O=C(O)C[C@@H](C(=O)O)N1CCP(=O)(O)CC1=O
- Ki ([1]; read-out: Ki): 1000 nM
- Ratio Ki [2]: 63

SMILES: O=C(O)C[C@H](NC(=O)CP(=O)(O)CCO)C(=O)O
- Ki [4]: 2500 nM
- Ratio Ki [5]: 13
- Ratio Ki [2]: 156

- inhibition [3]: inactive
SMILES: O=C(O)CCC(=O)N[C@@H](CC(=O)O)C(=O)O

SMILES: O=C(O)C[C@H](NC(=O)CP(=O)(O)CC(=O)O)C(=O)O
- Ki ([1]; read-out: Ki): 3600 nM
- Ratio Ki [2]: 225

SMILES: O=C(O)C[C@@H](C(=O)O)N1CCP(=O)(O)CC1
- Ki [1]: Not Active

SMILES: O=C(O)C[C@H](NC(=O)NCP(=O)(O)O)C(=O)O
- Ki ([1]; read-out: Ki): 2100 nM
- Ratio Ki [2]: 131

SMILES: O=C(O)C[C@H](NC(=O)C[PH](=O)CO)C(=O)O (some centres not stated)
- Ki ([1]; read-out: Ki): 190 nM
- Ratio Ki [2]: 12

SMILES: O=C(O)C[C@H](NC(=O)C[PH](=O)O)C(=O)O
- Ki ([1]; read-out: Ki): 420 nM
- Ratio Ki [2]: 26

SMILES: O=C(O)C[C@H](NC(=O)OCP(=O)(O)O)C(=O)O
- Ki [1]: Not Active

- inhibition [3]: inactive
SMILES: O=C(O)CC(=O)N[C@@H](CC(=O)O)C(=O)O

SMILES: O=C(O)C[C@H](NC(=O)CP(=O)(O)O)C(=O)O [PALA]
- Ki ([1]; read-out: Ki): 16 nM

SMILES: O=C(O)C[C@@H](C(=O)O)N1CP(=O)(O)CC1=O
- Ki [1]: Not Active
